Consider 24 compounds from ChEMBL document CHEMBL1132626 (J Med Chem, 1999).

The test system of assay [1] is Rattus norvegicus. The assay is described as follows: In vivo efficacy was evaluated using a carrageenan-induced rat paw edema model as ED50. Format: functional. In outline: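 Male Sprague–Dawley rats (150–200 g) were fasted overnight and dosed po in vehicle (1% methocel or 5% Tween 80). After 1 h, baseline paw volume was measured by plethysmometry and 1% carrageenan in saline was injected subplantarly (500 µg/paw). Paw swelling was measured 3 h later and % inhibition calculated versus vehicle. ED50 used ≥4 dose points with 5 rats/group.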

The target of assay [2] is T1, Prostaglandin G/H synthase 2 (Homo sapiens, UniProt P35354).
T1 sequence (P35354 whole entry): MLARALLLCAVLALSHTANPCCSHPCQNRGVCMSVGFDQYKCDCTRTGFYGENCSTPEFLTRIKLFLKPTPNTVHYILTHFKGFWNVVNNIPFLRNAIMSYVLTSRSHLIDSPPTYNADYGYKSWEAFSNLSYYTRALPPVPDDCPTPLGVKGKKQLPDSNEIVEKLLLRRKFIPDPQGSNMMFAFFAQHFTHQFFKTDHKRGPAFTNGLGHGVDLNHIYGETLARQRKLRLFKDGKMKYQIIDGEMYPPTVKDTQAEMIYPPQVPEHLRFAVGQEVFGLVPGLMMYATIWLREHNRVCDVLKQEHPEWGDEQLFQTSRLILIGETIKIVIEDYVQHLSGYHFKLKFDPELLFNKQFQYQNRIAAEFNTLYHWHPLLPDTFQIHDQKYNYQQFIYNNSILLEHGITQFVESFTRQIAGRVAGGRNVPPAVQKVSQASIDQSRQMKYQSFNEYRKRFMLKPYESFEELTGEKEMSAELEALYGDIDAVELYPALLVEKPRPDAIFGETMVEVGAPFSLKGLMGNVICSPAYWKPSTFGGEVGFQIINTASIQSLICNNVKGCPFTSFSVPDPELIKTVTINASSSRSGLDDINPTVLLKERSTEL
Type of assay: tissue-based, Blood.

Assay [3] concerns the target T1, Prostaglandin G/H synthase 2. Type of assay: cell-based, CHO.
Assay [4] addresses T2, Prostaglandin G/H synthase 1 (Homo sapiens, UniProt P23219). Format: tissue-based, Blood.
The target in assay [5] is T2, Prostaglandin G/H synthase 1.
Assay [6] deals with Rattus norvegicus. In words: Compound was tested for 10 days at 100 mg/kg/day in rats activity measured as Cr leakage; Clean. Type of assay: functional, organism-based.
For assay [7], the system named is Rattus norvegicus. The assay is described as follows: In vivo efficacy was evaluated using a carrageenan-induced rat hyperalgesia model as ED50. Type of assay: functional. The gist of the method: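 Male Sprague–Dawley rats (90–110 g) received intraplantar carrageenan (4.5 mg/paw). Compound was given orally 2 h after carrageenan. One hour later, the vocalization response to compression of the injected paw was measured with an algesiometer. ID50 was derived from at least four dose points.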

Assay [8] deals with Rattus norvegicus. In words: In vivo efficacy was evaluated in adjuvant arthritis(21 day). Type of assay: functional. Conditions: 504 h, read-out: ID50 (the source's name). In outline: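 Arthritis was induced in female Lewis rats (7 weeks, 144–172 g) by intradermal left hind footpad injection of 0.5 mg Mycobacterium butyricum in light mineral oil; 10 rats/group. Secondary-paw volume, body weight and radiographs were recorded on days 0, 14 and 21. Analysis used two-factor repeated-measures ANOVA with Dunnett's test.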

The subject of assay [9] is Rattus norvegicus. The assay is described as follows: In vivo efficacy was evaluated using a LPS-induced rat pyresis model as ED50.

T2 sequence (P23219 whole entry): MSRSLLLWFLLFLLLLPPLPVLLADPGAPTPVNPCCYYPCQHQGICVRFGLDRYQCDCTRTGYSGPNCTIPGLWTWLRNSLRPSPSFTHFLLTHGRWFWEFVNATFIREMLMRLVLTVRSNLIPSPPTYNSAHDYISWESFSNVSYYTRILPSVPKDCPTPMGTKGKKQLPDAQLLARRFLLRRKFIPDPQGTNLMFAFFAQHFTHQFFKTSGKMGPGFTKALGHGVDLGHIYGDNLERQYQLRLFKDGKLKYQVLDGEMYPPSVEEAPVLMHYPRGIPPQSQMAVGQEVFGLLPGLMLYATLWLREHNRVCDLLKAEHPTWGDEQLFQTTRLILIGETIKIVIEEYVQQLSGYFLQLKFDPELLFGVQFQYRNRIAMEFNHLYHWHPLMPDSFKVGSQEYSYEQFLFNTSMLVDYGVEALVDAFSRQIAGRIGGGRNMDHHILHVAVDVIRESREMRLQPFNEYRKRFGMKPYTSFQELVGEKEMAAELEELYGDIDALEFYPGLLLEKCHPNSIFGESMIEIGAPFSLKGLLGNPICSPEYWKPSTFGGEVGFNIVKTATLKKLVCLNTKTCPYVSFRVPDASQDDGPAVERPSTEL

As to `CS(=O)(=O)c1ccc(C2=C(c3ccccc3)C(=O)OC2)cc1` [ROFECOXIB], in the assay with Rattus norvegicus [1], the ED50 is 1.7 mg/kg.
With `Cc1ccncc1C1=C(c2ccc(S(C)(=O)=O)cc2)CCC1=O`, the half-maximal inhibitory concentration (IC50) in assay [2] came to 450 nM; in assay [3], 440 nM; in [4], 4100 nM; in [5], 5500 nM.
Take `CS(=O)(=O)c1ccc(C2=C(/C=C/c3ccc(F)cc3)C(=O)CC2)cc1`: the IC50 stood at 500 nM in assay [2], 175 nM in assay [3] and 27000 nM in [4]. In addition, in the assay with Rattus norvegicus [1], the ED50 is more than 10 mg/kg.
For the compound `CS(=O)(=O)c1ccc(C2=C(c3ccc(F)cc3)C(=O)CC2)cc1`, the concentration for half-maximal inhibition (IC50) in [2] was 80 nM; in [3], 19 nM; in assay [4], 3700 nM; in assay [5], 500 nM. In addition, the ED50 in the assay on Rattus norvegicus [1] worked out at 3 mg/kg.
The matching figures for `CS(=O)(=O)c1ccc(C2=C(Oc3cc(F)cc(F)c3)C(=O)CC2)cc1`: 1100 nM, 17 nM, 94000 nM, 2700 nM and 6.6 mg/kg.
As to `CS(=O)(=O)c1ccc(C2=C(c3ccccn3)C(=O)CC2)cc1`, the IC50 was 9800 nM in assay [2], 1530 nM in [3] and more than 10000 nM in assay [5].
Consider `CS(=O)(=O)c1ccc(C2=C(c3cccc(F)c3)C(=O)CC2)cc1`, for which the IC50 in assay [2] was found to be 340 nM; in assay [3], 14 nM; in [5], 6600 nM. For the same compound, in the assay on Rattus norvegicus [1], the ED50 is 6.4 mg/kg.
Turning to `CS(=O)(=O)c1ccc(C2=C(c3ccc(F)c(Cl)c3)C(=O)CC2)cc1`, the 50% inhibitory concentration (IC50) in assay [2] amounted to 90 nM; in [3], 9 nM; in [5], 300 nM.
`CS(=O)(=O)c1ccc(C2=C(c3cc(F)cc(F)c3)C(=O)CC2)cc1`: the IC50 amounted to 620 nM in assay [2], 15 nM in assay [3] and 61000 nM in assay [4]. The Cr leakage result in the assay on Rattus norvegicus [6] is given as “Clean”. Also, the ED50 with Rattus norvegicus [7] worked out at 3 mg/kg; in the assay with Rattus norvegicus [1] it was 2.6 mg/kg; in the assay with Rattus norvegicus [8], 4 mg/kg; in the assay with Rattus norvegicus [9], 0.8 mg/kg.
Turning to `CS(=O)(=O)c1ccc(C2=C(c3cncc(Br)c3)C(=O)CC2)cc1`, the concentration for half-maximal inhibition (IC50) is 1700 nM in [2], 300 nM in [3] and more than 100000 nM in assay [5].
Regarding `CS(=O)(=O)c1ccc(C2=C(c3ccc(Cl)c(F)c3)C(=O)CC2)cc1`, the IC50 in assay [2] amounted to 150 nM; in assay [3], 15 nM; in [4], 100 nM; in assay [5], 700 nM.
With `CS(=O)(=O)c1ccc(C2=C(c3cc(Br)ccn3)C(=O)CC2)cc1`, the IC50 turned out to be 470 nM in assay [2], 630 nM in assay [3] and 18000 nM in [5].
For `COc1ccncc1C1=C(c2ccc(S(C)(=O)=O)cc2)CCC1=O`, in that order: 90 nM, 150 nM and 60 nM.
For the compound `CS(=O)(=O)c1ccc(C2=C(c3ccccc3)C(=O)CC2)cc1`, the IC50 in assay [3] is 11 nM; in assay [4], 4100 nM; in assay [5], 3100 nM. In the assay with Rattus norvegicus [1], this compound registered an ED50 of 10 mg/kg.
On to `CS(=O)(=O)c1ccc(C2=C(c3cc(Cl)cc(Cl)c3)C(=O)CC2)cc1`, for which the half-inhibitory concentration (IC50) is 280 nM in assay [2], 14 nM in assay [3], more than 100000 nM in [4] and 9200 nM in [5]. In the assay on Rattus norvegicus [1], the ED50 is more than 10 mg/kg.
`CS(=O)(=O)c1ccc(C2=C(c3cccnc3)C(=O)CC2)cc1`: the half-maximal inhibitory concentration (IC50) in assay [2] was found to be 640 nM; in assay [3], 170 nM; in [4] it was 73000 nM; in [5], 34000 nM. The Cr leakage result in the assay with Rattus norvegicus [6] is “Clean”. In addition, the ED50 with Rattus norvegicus [7] was 0.7 mg/kg; with Rattus norvegicus [1], 1.7 mg/kg; in the assay on Rattus norvegicus [8], 0.6 mg/kg; with Rattus norvegicus [9] it was 0.7 mg/kg.
For `CS(=O)(=O)c1ccc(C2=C(c3cc(Cl)ccn3)C(=O)CC2)cc1`, the half-inhibitory concentration (IC50) is 520 nM in assay [2], 190 nM in [3], 34000 nM in [4] and 27000 nM in assay [5]. This compound gave an ED50 with Rattus norvegicus [1] of 2.5 mg/kg.
Take `CS(=O)(=O)c1ccc(C2=C(C#Cc3ccccc3)C(=O)CC2)cc1`: the IC50 in assay [2] amounted to 640 nM; in [3], 6 nM.
Regarding `Cc1ccc(-c2cc(C(F)(F)F)nn2-c2ccc(S(N)(=O)=O)cc2)cc1` [CELECOXIB], the ED50 in the assay with Rattus norvegicus [1] was 3.2 mg/kg.
Turning to `CS(=O)(=O)c1ccc(C2=C(c3cc(Cl)c(Cl)c(Cl)c3)C(=O)CC2)cc1`, the concentration for half-maximal inhibition (IC50) in [2] is 930 nM; in [3], 6 nM; in assay [5], 2500 nM.
`CS(=O)(=O)c1ccc(C2=C(c3cc4ccccc4s3)C(=O)CC2)cc1`: the values for the IC50 in [2], in [3] and in [5] were 80 nM, 14 nM and 100 nM, respectively.
For `CS(=O)(=O)c1ccc(C2=C(c3cncc(Cl)c3)C(=O)CC2)cc1`, the IC50 in assay [4] and in [5] was more than 100000 nM throughout. The compound further had an ED50 in the assay on Rattus norvegicus [1] of 1.3 mg/kg.
Consider `CS(=O)(=O)c1ccc(C2=C(c3ccc(F)c(F)c3)C(=O)CC2)cc1`, for which the half-maximal inhibitory concentration (IC50) in assay [2] was 210 nM; in assay [3], 14 nM; in assay [4] it was 3200 nM; in assay [5] it was 1700 nM.
With `CC(C)(C)C#CC1=C(c2ccc(S(C)(=O)=O)cc2)CCC1=O`, the values for the IC50 in assay [2], in assay [3] and in assay [5] were 5200 nM, 150 nM and more than 100000 nM, respectively.

One may read the IC50 as the concentration that inhibits the measured activity by half.
